Source: article PMC6319256 (Bioorganic & medicinal chemistry letters, 2018)
Entries after “also recorded” stand apart in the source; their conditions may differ.

Assays:
K-Ras^G12C = conditions: cited from earlier work
cathepsin L [1] = target: T1, cathepsin L (Homo sapiens, UniProt P07711); conditions: cited from earlier work; for kinact: cathepsin L, range stated for both compounds and both enzymes
Cathepsin B [2] = target: T2, Cathepsin B (Homo sapiens, UniProt P07858); conditions: cited from earlier work; for kinact: cathepsin B, range stated for both compounds and both enzymes
cathepsin L [3] = target: T1, cathepsin L; experiment: Cathepsin L inhibition kinetics; assay type: biochemical
Cathepsin B [4] = target: T2, Cathepsin B; experiment: Cathepsin B inhibition with and without preincubation; assay type: biochemical; conditions: with and without preincubation of the inhibitor
Calpain I = target: T3, Calpain I (Homo sapiens, UniProt P07384); experiment: Calpain I inhibition with and without preincubation; assay type: biochemical; conditions: with and without preincubation of the inhibitor
T3 sequence (P07384 1-714): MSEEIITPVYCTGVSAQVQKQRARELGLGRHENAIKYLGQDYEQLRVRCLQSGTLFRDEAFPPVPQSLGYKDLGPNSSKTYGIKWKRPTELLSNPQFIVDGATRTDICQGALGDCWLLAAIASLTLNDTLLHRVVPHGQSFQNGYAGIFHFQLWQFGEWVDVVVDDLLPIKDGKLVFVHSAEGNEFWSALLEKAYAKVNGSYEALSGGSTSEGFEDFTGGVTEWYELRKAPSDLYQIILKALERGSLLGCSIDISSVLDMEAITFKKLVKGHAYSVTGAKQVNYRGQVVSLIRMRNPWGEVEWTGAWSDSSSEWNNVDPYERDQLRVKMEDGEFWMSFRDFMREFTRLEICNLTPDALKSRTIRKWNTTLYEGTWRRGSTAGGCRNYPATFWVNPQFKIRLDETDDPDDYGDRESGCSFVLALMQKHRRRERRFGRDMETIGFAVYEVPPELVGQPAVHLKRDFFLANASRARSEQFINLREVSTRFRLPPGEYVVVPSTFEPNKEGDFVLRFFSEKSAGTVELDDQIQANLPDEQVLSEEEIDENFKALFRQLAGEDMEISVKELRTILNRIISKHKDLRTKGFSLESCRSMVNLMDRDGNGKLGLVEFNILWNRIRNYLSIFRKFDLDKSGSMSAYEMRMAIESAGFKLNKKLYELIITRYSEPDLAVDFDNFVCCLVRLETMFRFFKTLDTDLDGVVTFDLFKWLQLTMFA
T3 sequence (P04632 1-268 partner): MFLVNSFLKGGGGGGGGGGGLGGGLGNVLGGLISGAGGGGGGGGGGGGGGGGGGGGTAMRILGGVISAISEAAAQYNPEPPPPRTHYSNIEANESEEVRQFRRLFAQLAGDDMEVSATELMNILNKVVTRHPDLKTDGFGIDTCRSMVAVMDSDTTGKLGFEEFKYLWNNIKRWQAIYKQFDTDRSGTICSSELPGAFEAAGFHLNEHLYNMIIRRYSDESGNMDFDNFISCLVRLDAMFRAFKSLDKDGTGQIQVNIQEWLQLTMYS

cathepsin L [5] = target: T1, cathepsin L; experiment: Irreversibility study; assay type: biochemical; conditions: 50 μM compound preincubated with Cathepsin L (10 nM), gel filtration
Summary of the method: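 Test compound at 50 μM was preincubated with cathepsin L at 10 nM, then passed through a desalting spin column. Flow-through aliquots were assayed for recovery of enzyme activity at several time points.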

USP8 = target: T4, USP8 (Homo sapiens, UniProt P40818); experiment: USP8 inhibition with and without preincubation; assay type: biochemical; conditions: with and without preincubation of the inhibitor
T4 sequence (P40818 1-1118): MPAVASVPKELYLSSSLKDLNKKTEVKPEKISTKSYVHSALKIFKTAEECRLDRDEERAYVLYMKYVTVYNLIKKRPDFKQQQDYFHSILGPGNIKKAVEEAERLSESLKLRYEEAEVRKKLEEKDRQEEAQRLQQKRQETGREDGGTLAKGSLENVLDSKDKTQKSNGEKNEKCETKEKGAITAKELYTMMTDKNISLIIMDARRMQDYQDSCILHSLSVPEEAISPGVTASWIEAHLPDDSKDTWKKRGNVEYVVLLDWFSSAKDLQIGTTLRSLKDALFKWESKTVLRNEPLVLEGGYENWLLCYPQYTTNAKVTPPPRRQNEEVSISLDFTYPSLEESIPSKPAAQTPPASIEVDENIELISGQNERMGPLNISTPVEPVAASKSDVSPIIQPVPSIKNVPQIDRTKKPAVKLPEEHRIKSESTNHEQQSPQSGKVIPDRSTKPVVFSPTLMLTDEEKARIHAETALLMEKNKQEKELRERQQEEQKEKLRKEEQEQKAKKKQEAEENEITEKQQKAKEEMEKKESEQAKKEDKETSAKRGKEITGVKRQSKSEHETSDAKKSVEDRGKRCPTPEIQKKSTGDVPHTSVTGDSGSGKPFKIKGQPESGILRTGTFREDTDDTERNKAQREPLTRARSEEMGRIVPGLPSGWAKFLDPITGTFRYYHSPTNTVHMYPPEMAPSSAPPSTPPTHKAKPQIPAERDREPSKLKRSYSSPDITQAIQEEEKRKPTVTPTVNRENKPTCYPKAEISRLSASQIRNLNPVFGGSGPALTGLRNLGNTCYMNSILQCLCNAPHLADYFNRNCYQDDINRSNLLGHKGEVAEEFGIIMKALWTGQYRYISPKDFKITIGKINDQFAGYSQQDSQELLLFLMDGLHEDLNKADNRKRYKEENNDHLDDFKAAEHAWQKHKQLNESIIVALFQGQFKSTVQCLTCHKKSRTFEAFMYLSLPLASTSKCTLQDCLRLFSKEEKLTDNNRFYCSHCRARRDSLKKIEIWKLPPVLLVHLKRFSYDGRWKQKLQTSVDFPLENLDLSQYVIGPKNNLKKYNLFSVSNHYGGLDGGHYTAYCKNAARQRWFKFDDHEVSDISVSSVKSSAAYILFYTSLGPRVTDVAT

T1 sequence (P07711 114-333): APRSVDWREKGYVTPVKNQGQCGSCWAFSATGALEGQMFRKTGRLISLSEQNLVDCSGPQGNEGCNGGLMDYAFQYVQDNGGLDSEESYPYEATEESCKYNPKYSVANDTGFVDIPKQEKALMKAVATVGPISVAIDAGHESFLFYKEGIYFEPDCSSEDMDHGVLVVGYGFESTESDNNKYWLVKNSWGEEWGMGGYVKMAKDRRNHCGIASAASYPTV

C=CC(=O)N1CCN(c2ncnc3c(F)c(-c4c(O)cccc4F)c(Cl)cc23)CC1 [ARS-1620]
activity in vivo (K-Ras^G12C): active in vivo

O=C(N[C@H](/C=C/S(=O)(=O)c1ccccc1)CCc1ccccc1)[C@H](Cc1ccccc1)NC(=O)N1CCOCC1 [compound 7]
kinact (cathepsin L [1]): 0.17 to 0.36 s⁻¹ | selectivity cathepsin L vs B as judged by Ki values (cathepsin L [1]): more selective at inhibiting cathepsin L | kinact (Cathepsin B [2]): 0.17 to 0.36 s⁻¹

O=C(N[C@H](/C=C/S(=O)(=O)c1ccccc1)CCc1ccccc1)[C@H](Cc1cc(I)c(O)c(I)c1)NC(=O)N1CCOCC1 [compound 8]
kinact (cathepsin L [1]): 0.17 to 0.36 s⁻¹ | selectivity cathepsin L vs B as judged by Ki values (cathepsin L [1]): reversed selectivity | kinact (Cathepsin B [2]): 0.17 to 0.36 s⁻¹ | potency for cathepsin B (kinact/Ki values) (Cathepsin B [2]; relative to compound 7): increased potency

C[C@@H](Oc1ccc(Br)cc1Br)C(=O)NC/C=C/S(C)(=O)=O [compound 11]
inhibition of cathepsin L (cathepsin L [3]): time and dose dependent inhibition

CS(=O)(=O)/C=C/CNC(=O)COc1ccc(Br)cc1Br [compound 13]
inhibition of Cathepsin B (Cathepsin B [4]): did not inhibit; also recorded: does not inhibit | inhibition of Calpain I (Calpain I): did not inhibit; also recorded: does not inhibit | mode of inhibition (shift of substrate Km) (cathepsin L [3]; varying concentrations of compound): substrate competitive inhibitor | reversibility of inhibition (cathepsin L [5]): irreversibly | inhibition of USP8 (USP8): did not inhibit; also recorded: does not inhibit
